rCAG RNA binder = r(CAG) repeat RNA binding; TO-PRO-1 dye displacement fluorescence; inhibition, % at 3 µM; 1.3% of 370,000 active; AID 651821;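 active = inhibition above the plate cutoff, the mean of all test compounds on that plate plus 3 SD, cut at about 35% in these data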;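 note: higher means more dye released from RNA so lower well fluorescence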
mABHD4 FP = ABHD4 (mouse) inhibition, primary FP screen; Q8VD66; purified mABHD4, FP-Rh probe fluorescence polarization; inhibition, % at 8.92 µM; 0.54% of 370,000 active;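 active = inhibition exceeding the mean over every tested compound plus 3 SD, cut at about 30% in these data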
Target sequence (Q8VD66 whole entry, looked up): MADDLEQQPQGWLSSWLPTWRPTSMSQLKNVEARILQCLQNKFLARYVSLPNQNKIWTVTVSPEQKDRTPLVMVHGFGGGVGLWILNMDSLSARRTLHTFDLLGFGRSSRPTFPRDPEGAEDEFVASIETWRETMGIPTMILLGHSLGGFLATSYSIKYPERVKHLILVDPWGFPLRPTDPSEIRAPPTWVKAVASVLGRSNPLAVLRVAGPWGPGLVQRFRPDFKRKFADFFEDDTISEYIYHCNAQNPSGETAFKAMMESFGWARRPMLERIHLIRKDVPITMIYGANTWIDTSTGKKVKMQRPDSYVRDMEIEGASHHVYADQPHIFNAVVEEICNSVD
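Test system: mABHD4 protein | Buffer or medium: HEPES pH 7.0 buffer, 150 mM NaCl, 0.01% Pluronic F-127 | Probe or stimulus: FP-Rh fluorescent activity-based probe, added after compound pre-incubation | Timing: Pre-incubation 45 min, probe exposure 60 min, at 25 °C | Technique: Fluorescence polarization, excitation 525 nm, emission 598 nm, BODIPY TMR filters | Repeats: Single well per compound (singlicate)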
SIAE inh = inhibitors of human sialic acid acetylesterase SIAE; Q9HAT2; SIAE FP-Rh probe binding, fluorescence polarization; inhibition, % at 9.66 µM; 0.69% of 370,000 active; AID 1053197;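 active = inhibition above a cutoff: mean of compounds within the control limits plus 3 SD of those, cut at about 17% in these data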
PRMT1 inh = inhibitors of human PRMT1. Q99873. recombinant PRMT1, activity-based probe fluorescence polarization. inhibition, % at 2.79 µM. 1.3% of 370,000 active. AID 652257;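 active = inhibition above about 21% made by adding two undisclosed values, limit read from the data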
HTRA1 inh = inhibitors of human serine peptidase HTRA1; AID 504803; 0.5% of 340,000 active; Q92743; inhibition, % at 5.96 µM; recombinant HTRA1, FP-rhodamine activity-based probe, fluorescence polarization; in the data active = inhibition above about 36%
PRMT1 inh conf = confirmation of human PRMT1 inhibitors. shares compounds with PRMT1 inh. 42% of 3,300 active. inhibition, % at 2.79 µM. AID 687036. recombinant His-PRMT1, activity-based probe fluorescence polarization;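 active = mean inhibition across replicates above the hit cutoff derived for the earlier primary screen, cut at about 22% in these data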
Hits are given with their value; n = inactive; x = not tested or not shown. Only some compounds are listed: those with a hit (about 3.3% of all), similar ones and a draw of the others.

SMILES	rCAG RNA binder	mABHD4 FP	SIAE inh	PRMT1 inh	HTRA1 inh	PRMT1 inh conf
O=C(OCC(=O)N1N=C(c2ccc(Cl)cc2)CC1c1ccco1)c1cncc(Br)c1 (stereo not drawn)	n	n	n	33.6	n	n
CC(=O)N1CCN(c2ccc(N3CCN(C(C)=O)[C@H](C)C3)c(C)c2)[C@@H](C)C1	n	n	n	n	x	x
CCOC(=O)c1sc(NC(=O)Cc2ccc(F)cc2)nc1C	n	n	n	n	n	x
CC(=O)Oc1ccc(N2C(=O)CC(N3CCOCC3)C2=O)cc1 (stereo not drawn)	n	n	n	43	n	n
Cc1ccccc1NC(=O)CSc1[nH]c(=O)cc(C)c1C#N	n	n	n	n	n	x
N#C/C(=C/c1ccc(N2CCOCC2)o1)c1nc2ccccc2[nH]1	n	n	n	37.9	n	n
O=C(O)Cc1sc(Nc2ccc(F)cc2)nc1-c1cccs1	n	n	n	31.4	n	n
Cc1ccc(-c2nn(-c3ccccc3)cc2CN(Cc2ccccc2)C(=O)c2ccco2)o1	n	n	n	39.1	n	n
CCN(CC)C1CC(=O)N(c2cccc(Cl)c2)C1=O (stereo not drawn)	n	n	n	34	n	29
CCOC(=O)c1c(C)oc2c1c(CN1CCN(CCO)CC1)c(O)c1ccccc12	n	n	n	n	n	x
Cc1sc2ncnc(Sc3ccccc3C(=O)Nc3ccc(Br)cc3)c2c1C	n	n	n	35.0	n	23.0
COc1ccc(C(=O)CC(Sc2ccccc2N)c2ccc(OC)cc2)cc1 (stereo not drawn)	n	n	n	58.7	n	29.2
O=C(O)C1CSC(c2coc3ccccc3c2=O)N1 (stereo not drawn)	n	n	n	51	n	35
COC(=O)C1CCN(C(=O)c2ccc3nccnc3c2)CC1	n	n	n	26.1	n	n
O=C(CCCN1C(=O)/C(=C\c2ccccc2)SC1=S)Nc1ccc(C(=O)O)cc1	n	n	n	n	n	x
CC(=O)O[C@@H]1C=C[C@@H](C#Cc2ccc(C(C)(C)C)cc2)O[C@@H]1COC(=O)NC(C)C	n	n	n	n	x	x
CC(C)CN(C(=O)c1ccc(-n2cncn2)c([N+](=O)[O-])c1)C1CCS(=O)(=O)C1 (stereo not drawn)	n	n	n	n	n	x
COc1ccccc1CCn1cnc(-c2ccccc2OC)c1CC(C)C	n	n	n	n	x	x
COc1ccc(NC(=O)c2cccc(-c3ccc(O)cc3)c2)cn1	n	n	n	41.4	n	n
c1ccc(CSc2nnc(-c3ccco3)n2Cc2ccco2)cc1	n	n	n	n	n	x
CN1CCN(C(=S)c2ccc([N+](=O)[O-])cc2)CC1	n	n	n	36	n	45
CC(C)(C)C(=O)Nc1c2c(nn1-c1cccc(Cl)c1)CS(=O)(=O)C2	n	n	n	n	n	x
COC(=O)[C@]12C[C@H](CC(=O)NCCCCc3ccccc3)C(=O)N(Cc3ccco3)C1=C[C@H](COCc1ccccc1)O[C@@H]2C	n	n	n	n	x	x
Cc1ccc(-c2csc(NC(=O)Cc3ccc(F)cc3)n2)o1	n	n	n	41	n	43
Cc1ccc(CNC(=O)c2ccc(NC(=O)CCS(=O)(=O)c3cccs3)cc2)cc1	n	n	n	34.5	n	n
SMILES	rCAG RNA binder	mABHD4 FP	SIAE inh	PRMT1 inh	HTRA1 inh	PRMT1 inh conf
CC(C)c1ccc(N2C(=O)/C(=C/N(C)C)SC2=S)cc1	n	n	n	25.9	n	n
O=C1NC[C@@H](CCCCN2CCN(Cc3ccccc3)C(=O)C2=O)N(Cc2ccccc2)C1=O	n	n	n	n	x	x
C=CCN1C[C@@H](COCc2ccccc2)Oc2cccc(F)c2S1(=O)=O	n	n	n	n	x	x
Cc1cccc(-n2c(C)c(-c3ccccc3)[nH]c2=S)c1	n	n	n	34	n	n
O=C(O)c1ccc(S(=O)(=O)Cc2ccccc2)cc1	n	n	n	25	n	n
CC1CCC2(CC1)CCC2NCc1ccc(Cl)cc1 (stereo not drawn)	x	n	n	n	x	x
N#Cc1c(-c2cccnc2)c2c([nH]c1=S)CCCC2	n	n	n	44.5	n	31.5
Cc1c(C(C)c2ccccc2O)c2ccccc2n1C (stereo not drawn)	n	n	n	n	x	x
O=C(O)c1ccc2ncsc2c1	n	n	n	25	n	n
Cc1cc(/C=C(/C#N)c2nc3ccccc3[nH]2)c(C)n1-c1cccc([N+](=O)[O-])c1	n	n	n	n	n	x

High-throughput results as filed in PubChem BioAssay.
